{"source": "paper PMC4264455", "about": "(British Journal of Cancer, 2014)", "key": {"[1]": {"test_system": "patients with advanced refractory solid tumours or non-Hodgkin's lymphoma", "assay": "Phase I dose escalation: safety, tolerability, DLT and adverse events", "assay_type": "in vivo, human"}, "CDK4": {"test_system": "CDK4", "settings": "ref Squires et al, 2009; cited from earlier work"}, "CDK6": {"test_system": "CDK6", "settings": "ref Squires et al, 2009; cited from earlier work"}, "[2]": {"test_system": "markers of CDK activity in tumour biopsies", "assay": "Pharmacodynamic analysis of tumour biopsies", "assay_type": "in vivo, human", "settings": "three patients at RP2D, pre-dose vs 24 h after end of infusion", "in_short": "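Tumour biopsies were taken at 27.0 mg m−2, before dosing and 24 h after the end of a 1-h IV infusion. Samples were immunostained for PCNA, phospho-NPM and Ki67. Read-out was the estimated percentage of positively stained tumour cells.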"}, "[3]": {"assay": "Pharmacokinetic analysis of plasma AT7519 after first 1-h intravenous infusion", "assay_type": "in vivo, human"}, "QTc intervals": {"test_system": "QTc intervals", "assay": "ECG analysis", "assay_type": "in vivo, human", "in_short": "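After dose level 1, patients with QTc ⩾460 ms at baseline, congenital long QT or QT-affecting medication were excluded. 12-lead ECGs were taken immediately before and after each infusion on days 1, 4, 8 and 11 of cycle 1, with a confirmatory ECG within 48 h of any abnormality. QT was machine-recorded with Bazett correction. At 27.0 mg m−2, 24-h ambulatory ECG started immediately after the cycle 1 infusion. An independent cardiologist reviewed all tracings.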"}, "[4]": {"settings": "1-h intravenous infusion on days 1, 4, 8 and 11 every 3 weeks"}, "[5]": {"settings": "1-h intravenous infusion, day 1 cycle 1, 29 patients"}}, "note": "“Also recorded” adds a separate entry of the source."}
{"smiles": "O=C(NC1CCNCC1)c1n[nH]cc1NC(=O)c1c(Cl)cccc1Cl", "note": "[AT7519, N-(4-piperidinyl)-4-(2,6-dichlorobenzoylamino)-1H-pyrazole-3-carboxamide]", "values": [{"measurement": "Hyperglycaemia (random): No. of patients with AEs of any grade", "setting": "[1]; 32.4 mg m^−2 (n=5)", "result": "2 No. of patients"}, {"measurement": "Infection without neutropenia: No. of patients with AEs of any grade", "setting": "[1]; 32.4 mg m^−2 (n=5)", "result": "2 No. of patients"}, {"measurement": "Lymphopenia: No. of patients with AEs of any grade", "setting": "[1]; 32.4 mg m^−2 (n=5)", "result": "5 No. of patients"}, {"measurement": "Mucositis: No. of patients with AEs of any grade", "setting": "[1]; 32.4 mg m^−2 (n=5)", "result": "3 No. of patients"}, {"measurement": "Nausea: No. of patients with AEs of any grade", "setting": "[1]; 32.4 mg m^−2 (n=5)", "result": "4 No. of patients"}, {"measurement": "Neutropenia: No. of patients with AEs of any grade", "setting": "[1]; 32.4 mg m^−2 (n=5)", "result": "1 No. of patients"}, {"measurement": "Thrombocytopenia: No. of patients with AEs of any grade", "setting": "[1]; 32.4 mg m^−2 (n=5)", "result": "2 No. of patients"}, {"measurement": "Vomiting: No. of patients with AEs of any grade", "setting": "[1]; 32.4 mg m^−2 (n=5)", "result": "5 No. of patients"}, {"measurement": "maximum tolerated dose", "setting": "[1]; [4]", "result": 32.4, "unit": "mg m^−2"}, {"measurement": "recommended phase II dose (RP2D)", "setting": "[1]; [4]", "result": 27.0, "unit": "mg m^−2"}, {"measurement": "ALP elevation: Any grade AE No. of patients (%)", "setting": "[1]; all dose levels (N=32)", "result": "20 (62.5) No. of patients (%)"}, {"measurement": "ALP elevation: Grade 3/4 AE No. of patients (%)", "setting": "[1]; all dose levels (N=32)", "result": "5 (15.6) No. of patients (%)"}, {"measurement": "AST elevation: Any grade AE No. of patients (%)", "setting": "[1]; all dose levels (N=32)", "result": "16 (50.0) No. of patients (%)"}, {"measurement": "AST elevation: Grade 3/4 AE No. of patients (%)", "setting": "[1]; all dose levels (N=32)", "result": "3 (9.4) No. of patients (%)"}, {"measurement": "Anaemia: Any grade AE No. of patients (%)", "setting": "[1]; all dose levels (N=32)", "result": "28 (87.5) No. of patients (%)"}, {"measurement": "Anaemia: Grade 3/4 AE No. of patients (%)", "setting": "[1]; all dose levels (N=32)", "result": "1 (3.1) No. of patients (%)"}, {"measurement": "Anorexia: Any grade AE No. of patients (%)", "setting": "[1]; all dose levels (N=32)", "result": "4 (12.5) No. of patients (%)"}, {"measurement": "Anorexia: Grade 3/4 AE No. of patients (%)", "setting": "[1]; all dose levels (N=32)", "result": "0 No. of patients (%)"}, {"measurement": "Creatinine elevation: Any grade AE No. of patients (%)", "setting": "[1]; all dose levels (N=32)", "result": "5 (15.6) No. of patients (%)"}, {"measurement": "Creatinine elevation: Grade 3/4 AE No. of patients (%)", "setting": "[1]; all dose levels (N=32)", "result": "1 (3.1) No. of patients (%)"}, {"measurement": "Diarrhoea: Any grade AE No. of patients (%)", "setting": "[1]; all dose levels (N=32)", "result": "5 (15.6) No. of patients (%)"}, {"measurement": "Diarrhoea: Grade 3/4 AE No. of patients (%)", "setting": "[1]; all dose levels (N=32)", "result": "0 No. of patients (%)"}, {"measurement": "Fatigue: Any grade AE No. of patients (%)", "setting": "[1]; all dose levels (N=32)", "result": "17 (53.1) No. of patients (%)"}, {"measurement": "Fatigue: Grade 3/4 AE No. of patients (%)", "setting": "[1]; all dose levels (N=32)", "result": "3 (9.4) No. of patients (%)"}, {"measurement": "Hyperglycaemia (random): Any grade AE No. of patients (%)", "setting": "[1]; all dose levels (N=32)", "result": "12 (37.5) No. of patients (%)"}, {"measurement": "Hyperglycaemia (random): Grade 3/4 AE No. of patients (%)", "setting": "[1]; all dose levels (N=32)", "result": "2 (6.3) No. of patients (%)"}, {"measurement": "Infection without neutropenia: Any grade AE No. of patients (%)", "setting": "[1]; all dose levels (N=32)", "result": "6 (18.8) No. of patients (%)"}, {"measurement": "Infection without neutropenia: Grade 3/4 AE No. of patients (%)", "setting": "[1]; all dose levels (N=32)", "result": "1 (3.1) No. of patients (%)"}, {"measurement": "Lymphopenia: Any grade AE No. of patients (%)", "setting": "[1]; all dose levels (N=32)", "result": "27 (84.4) No. of patients (%)"}, {"measurement": "Lymphopenia: Grade 3/4 AE No. of patients (%)", "setting": "[1]; all dose levels (N=32)", "result": "12 (37.5) No. of patients (%)"}, {"measurement": "Mucositis: Any grade AE No. of patients (%)", "setting": "[1]; all dose levels (N=32)", "result": "17 (53.1) No. of patients (%)"}, {"measurement": "Mucositis: Grade 3/4 AE No. of patients (%)", "setting": "[1]; all dose levels (N=32)", "result": "3 (9.4) No. of patients (%)"}, {"measurement": "Nausea: Grade 3/4 AE No. of patients (%)", "setting": "[1]; all dose levels (N=32)", "result": "0 No. of patients (%)"}, {"measurement": "Neutropenia: Any grade AE No. of patients (%)", "setting": "[1]; all dose levels (N=32)", "result": "5 (15.6) No. of patients (%)"}, {"measurement": "Neutropenia: Grade 3/4 AE No. of patients (%)", "setting": "[1]; all dose levels (N=32)", "result": "1 (3.1) No. of patients (%)"}, {"measurement": "Thrombocytopenia: Any grade AE No. of patients (%)", "setting": "[1]; all dose levels (N=32)", "result": "9 (28.1) No. of patients (%)"}, {"measurement": "Thrombocytopenia: Grade 3/4 AE No. of patients (%)", "setting": "[1]; all dose levels (N=32)", "result": "0 No. of patients (%)"}, {"measurement": "Vomiting: Any grade AE No. of patients (%)", "setting": "[1]; all dose levels (N=32)", "result": "11 (34.4) No. of patients (%)"}, {"measurement": "Vomiting: Grade 3/4 AE No. of patients (%)", "setting": "[1]; all dose levels (N=32)", "result": "0 No. of patients (%)"}, {"measurement": "patients with anaemia", "setting": "[1]; any grade, all dose levels", "result": 87.5, "unit": "%"}, {"measurement": "patients with fatigue", "setting": "[1]; any grade, all dose levels", "result": 53.1, "unit": "%"}, {"measurement": "patients with lymphopenia", "setting": "[1]; any grade, all dose levels", "result": 84.4, "unit": "%"}, {"measurement": "patients with mucositis", "setting": "[1]; any grade, all dose levels", "result": 53.1, "unit": "%"}, {"measurement": "patients with nausea", "setting": "[1]; any grade, all dose levels", "result": 31.7, "unit": "%"}, {"measurement": "patients with vomiting", "setting": "[1]; any grade, all dose levels", "result": 34.4, "unit": "%"}, {"measurement": "No. of patients with DLT", "setting": "[1]; dose level 14.4 mg m^−2, 5 patients treated, days 1, 4, 8, 11 every 3 weeks", "result": "No DLTs and none"}, {"measurement": "patients experienced grade 3 fatigue and mucositis", "setting": "[1]; grade 3, all dose levels", "result": "< 10", "unit": "%"}, {"measurement": "grade 3 or 4 elevation of alkaline phosphatase", "setting": "[1]; grade 3 or 4, all dose levels", "result": 15.6, "unit": "%"}, {"measurement": "grade 3 or 4 elevation of aspartate transaminase", "setting": "[1]; grade 3 or 4, all dose levels", "result": 9.4, "unit": "%"}, {"measurement": "patients developing grade 3 or 4 lymphopenia", "setting": "[1]; grade 3 or 4, all dose levels", "result": 37.5, "unit": "%"}, {"measurement": "patients with grade 3 or 4 fatigue and mucositis", "setting": "[1]; grade 3 or 4, all dose levels", "result": 9, "unit": "%"}, {"measurement": "IC50", "setting": "CDK4", "result": 100, "unit": "nM"}, {"measurement": "IC50", "setting": "CDK6", "result": 170, "unit": "nM"}, {"measurement": "changes in proliferating cell nuclear antigen, pNPM and Ki67", "setting": "[2]", "result": "no consistent changes"}, {"measurement": "plasma clearance", "setting": "[3]; [5]", "result": "0.28±0.26", "unit": "l min^−1 m^−2"}, {"measurement": "volume of distribution", "setting": "[3]; [5]", "result": "289±218", "unit": "l m^−2"}, {"measurement": "dose dependence of Cmax and plasma exposures", "setting": "[3]; 14.4 to 32.4 mg m^−2", "result": "apparent dose proportional increase; also recorded: linear pharmacokinetics"}, {"measurement": "Cmax", "setting": "[3]; human, plasma, intravenous, 27 mg", "result": "591 ± 358", "unit": "ng/mL"}, {"measurement": "half-life", "setting": "[3]; human, plasma, iv", "result": "13.1 ± 4", "unit": "h"}, {"measurement": "patients with transient QTc increases", "setting": "QTc intervals; among the 24 patients with baseline QTc ⩽450 ms", "result": 10, "unit": "patients"}, {"measurement": "QTc prolongation", "setting": "QTc intervals; serial ECGs, 24-h ambulatory ECG in five patients at the RP2D level", "result": "no clinically significant QTc prolongations"}]}
